Experimental data published in ChEMBL document CHEMBL3593207, “Imidazole clubbed 1,3,4-oxadiazole derivatives as potential antifungal agents” (2015).
Converted amounts (≈) assume the structure as drawn.

Key:
[1] = test system: Candida tropicalis; assay: Antifungal activity against Candida tropicalis ATCC 750 by broth microdilution assay; assay type: functional
In short: (§1)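 CLSI M27-A3 broth microdilution. Compounds diluted to 1 mg/ml in 1% DMSO. Fluconazole (1 mg/ml) served as positive control, 1% DMSO as vehicle control, with media and culture controls. Triplicate at each concentration, repeated thrice. Inocula came from YPDA stocks subcultured in broth for 48 h at 37 °C.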

[2] = test system: Candida tropicalis; assay: Antifungal activity against clinical isolates of Candida tropicalis 2029 by broth microdilution assay; assay type: functional; in short: as §1
[3] = test system: Candida tropicalis; assay: Antifungal activity against clinical isolates of Candida tropicalis 2356 by broth microdilution assay; assay type: functional; in short: as §1
[4] = test system: Candida albicans; assay: Antifungal activity against clinical isolates of Candida albicans 2779 by broth microdilution assay; assay type: functional; in short: as §1
[5] = test system: Candida albicans; assay: Antifungal activity against clinical isolates of Candida albicans 2323 by broth microdilution assay; assay type: functional; in short: as §1
[6] = test system: Candida albicans; assay: Antifungal activity against Candida albicans ATCC 10261 by broth microdilution assay; assay type: functional; in short: as §1
[7] = test system: Candida albicans; assay: Antifungal activity against clinical isolates of Candida albicans 2367 by broth microdilution assay; assay type: functional; in short: as §1
[8] = test system: Candida albicans; assay: Antifungal activity against clinical isolates of Candida albicans 2779 at 2 times MIC after 48 hrs by disc diffusion assay; assay type: functional
In short: (§2)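 Cells (10^3 cells ml−1) grown in YPD were mixed into molten agar (~40 °C) and poured into 100-mm plates. Filter discs (4 mm) were spotted with 10 µl of compound at 1/2 × MIC, MIC or 2 × MIC. Fluconazole and 1% DMSO were the controls. Plates were incubated at 37 °C for 48 h and inhibition zone diameters recorded in mm.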

[9] = test system: Candida tropicalis; assay: Antifungal activity against clinical isolates of Candida tropicalis 2356 at MIC after 48 hrs by disc diffusion assay; assay type: functional; in short: as §2
[10] = test system: Candida tropicalis; assay: Antifungal activity against clinical isolates of Candida tropicalis 2029 at half MIC after 48 hrs by disc diffusion assay; assay type: functional; in short: as §2
[11] = test system: Candida albicans; assay: Antifungal activity against clinical isolates of Candida albicans 2367 at half MIC after 48 hrs by disc diffusion assay; assay type: functional; in short: as §2
[12] = test system: Candida albicans; assay: Antifungal activity against clinical isolates of Candida albicans 2323 at MIC after 48 hrs by disc diffusion assay; assay type: functional; in short: as §2
[13] = test system: Candida albicans; assay: Antifungal activity against clinical isolates of Candida albicans 2367 at MIC after 48 hrs by disc diffusion assay; assay type: functional; in short: as §2
[14] = test system: Candida albicans; assay: Antifungal activity against Candida albicans ATCC 10261 at 2 times MIC after 48 hrs by disc diffusion assay; assay type: functional; in short: as §2
[15] = test system: Candida tropicalis; assay: Antifungal activity against clinical isolates of Candida tropicalis 2356 at half MIC after 48 hrs by disc diffusion assay; assay type: functional; in short: as §2
[16] = test system: Candida albicans; assay: Inhibition of ergosterol biosynthesis in Candida albicans 2779 assessed as ergosterol content at 1/2 MIC after 16 hrs by spectrophotometer analysis; assay type: functional; set-up: scale not given: the % may be the effect or the level left
In short: (§3)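 Cells were pelleted and washed, and wet weight taken. Pellets were saponified in 25% alcoholic KOH at 85 °C for 1 h. Sterols were extracted into n-heptane/water. Ergosterol content is expressed relative to untreated control cells.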

[17] = test system: Candida tropicalis; assay: Antifungal activity against Candida tropicalis ATCC 750 at MIC after 48 hrs by disc diffusion assay; assay type: functional; in short: as §2
[18] = test system: Candida tropicalis; assay: Inhibition of ergosterol biosynthesis in Candida tropicalis ATCC 750 assessed as ergosterol content at MIC after 16 hrs by spectrophotometer analysis; assay type: functional; set-up: scale not given: the % may be the effect or the level left
In short: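 Cells were harvested, washed, and wet pellet weight recorded. Pellets were saponified in 3 mL 25% alcoholic KOH at 85 °C for 1 h, then sterols extracted into n-heptane. Ergosterol is expressed relative to untreated control cells.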

[19] = test system: Candida tropicalis; assay: Inhibition of ergosterol biosynthesis in Candida tropicalis 2029 assessed as ergosterol content at MIC after 16 hrs by spectrophotometer analysis; assay type: functional; set-up: scale not given: the % may be the effect or the level left; in short: as §3
[20] = test system: Candida albicans; assay: Antifungal activity against clinical isolates of Candida albicans 2779 at MIC after 48 hrs by disc diffusion assay; assay type: functional; in short: as §2
[21] = test system: Candida albicans; assay: Antifungal activity against clinical isolates of Candida albicans 2367 at 2 times MIC after 48 hrs by disc diffusion assay; assay type: functional; in short: as §2
[22] = test system: Candida albicans; assay: Inhibition of ergosterol biosynthesis in Candida albicans 2323 assessed as ergosterol content at MIC after 16 hrs by spectrophotometer analysis; assay type: functional; set-up: scale not given: the % may be the effect or the level left; in short: as §3
[23] = test system: Candida albicans; assay: Antifungal activity against clinical isolates of Candida albicans 2323 at half MIC after 48 hrs by disc diffusion assay; assay type: functional; in short: as §2
[24] = test system: Candida tropicalis; assay: Inhibition of ergosterol biosynthesis in Candida tropicalis 2356 assessed as ergosterol content at 1/2 MIC after 16 hrs by spectrophotometer analysis; assay type: functional; set-up: scale not given: the % may be the effect or the level left; in short: as §3
[25] = test system: Candida albicans; assay: Inhibition of ergosterol biosynthesis in Candida albicans 2367 assessed as ergosterol content at 1/2 MIC after 16 hrs by spectrophotometer analysis; assay type: functional; set-up: scale not given: the % may be the effect or the level left; in short: as §3
[26] = test system: Candida tropicalis; assay: Inhibition of ergosterol biosynthesis in Candida tropicalis 2356 assessed as ergosterol content at MIC after 16 hrs by spectrophotometer analysis; assay type: functional; set-up: scale not given: the % may be the effect or the level left; in short: as §3
[27] = test system: Candida albicans; assay: Antifungal activity against Candida albicans ATCC 10261 at MIC after 48 hrs by disc diffusion assay; assay type: functional; in short: as §2
[28] = test system: Candida tropicalis; assay: Antifungal activity against clinical isolates of Candida tropicalis 2029 at MIC after 48 hrs by disc diffusion assay; assay type: functional; in short: as §2
[29] = test system: Candida tropicalis; assay: Inhibition of ergosterol biosynthesis in Candida tropicalis 2029 assessed as ergosterol content at 1/2 MIC after 16 hrs by spectrophotometer analysis; assay type: functional; set-up: scale not given: the % may be the effect or the level left; in short: as §3
[30] = test system: Candida albicans; assay: Antifungal activity against clinical isolates of Candida albicans 2779 at half MIC after 48 hrs by disc diffusion assay; assay type: functional; in short: as §2
[31] = test system: Candida albicans; assay: Inhibition of ergosterol biosynthesis in Candida albicans ATCC 10261 assessed as ergosterol content at MIC after 16 hrs by spectrophotometer analysis; assay type: functional; set-up: scale not given: the % may be the effect or the level left; in short: as §3
[32] = test system: Candida tropicalis; assay: Antifungal activity against clinical isolates of Candida tropicalis 2029 at 2 times MIC after 48 hrs by disc diffusion assay; assay type: functional; in short: as §2
[33] = test system: Candida albicans; assay: Cytotoxicity against Candida albicans ATCC 10261 at MIC after 24 hrs by WST1 assay; assay type: functional
In short: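 Candida cells were exposed to MIC and sub-MIC levels for 24 h in microplates, then to WST-1/CEC dye for 30 min at 37 °C. Plates were shaken 1 min and the reaction stopped with 1% SDS. Formazan was read at 450 nm. % cytotoxicity = 100 × (cell control − experimental)/cell control. Triplicates, mean ± SD.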

[34] = test system: Candida albicans; assay: Inhibition of ergosterol biosynthesis in Candida albicans ATCC 10261 assessed as ergosterol content at 1/2 MIC after 16 hrs by spectrophotometer analysis; assay type: functional; set-up: scale not given: the % may be the effect or the level left; in short: as §3
[35] = test system: Candida tropicalis; assay: Antifungal activity against clinical isolates of Candida tropicalis 2356 at 2 times MIC after 48 hrs by disc diffusion assay; assay type: functional; in short: as §2
[36] = test system: Candida tropicalis; assay: Inhibition of ergosterol biosynthesis in Candida tropicalis ATCC 750 assessed as ergosterol content at 1/2 MIC after 16 hrs by spectrophotometer analysis; assay type: functional; set-up: scale not given: the % may be the effect or the level left; in short: as §3
[37] = test system: Candida albicans; assay: Antifungal activity against clinical isolates of Candida albicans 2323 at 2 times MIC after 48 hrs by disc diffusion assay; assay type: functional; in short: as §2
[38] = test system: Candida tropicalis; assay: Cytotoxicity against Candida tropicalis ATCC 750 at MIC after 24 hrs by WST1 assay
[39] = test system: Candida tropicalis; assay: Antifungal activity against Candida tropicalis ATCC 750 at 2 times MIC after 48 hrs by disc diffusion assay; assay type: functional; in short: as §2
[40] = test system: Candida albicans; assay: Antifungal activity against Candida albicans ATCC 10261 at half MIC after 48 hrs by disc diffusion assay; assay type: functional; in short: as §2
[41] = test system: Candida albicans; assay: Inhibition of ergosterol biosynthesis in Candida albicans 2367 assessed as ergosterol content at MIC after 16 hrs by spectrophotometer analysis; assay type: functional; set-up: scale not given: the % may be the effect or the level left; in short: as §3
[42] = test system: Candida albicans; assay: Inhibition of ergosterol biosynthesis in Candida albicans 2323 assessed as ergosterol content at 1/2 MIC after 16 hrs by spectrophotometer analysis; assay type: functional; set-up: scale not given: the % may be the effect or the level left; in short: as §3
[43] = test system: Candida albicans; assay: Inhibition of ergosterol biosynthesis in Candida albicans 2779 assessed as ergosterol content at MIC after 16 hrs by spectrophotometer analysis; assay type: functional; set-up: scale not given: the % may be the effect or the level left; in short: as §3
[44] = test system: Candida tropicalis; assay: Antifungal activity against Candida tropicalis ATCC 750 at half MIC after 48 hrs by disc diffusion assay; assay type: functional; in short: as §2

CCc1ccnc(-c2nccn2Cc2nnc(-c3ccccc3)o2)c1
MIC [1]: > 1000 µg/mL
MIC [2]: > 1000 µg/mL
MIC [3]: > 1000 µg/mL
MIC [4]: > 1000 µg/mL
MIC [5]: > 1000 µg/mL
MIC [6]: > 1000 µg/mL
MIC [7]: > 1000 µg/mL

CCc1ccnc(-c2nccn2Cc2nnc(-c3ccc(N)cc3)o2)c1
MIC [1]: 16 µg/mL (≈ 46.2 µM)
inhibition zone (IZ) [8]: 11 mm
inhibition zone (IZ) [9]: 4 mm
inhibition zone (IZ) [10]: 2 mm
inhibition zone (IZ) [11]: 2 mm
inhibition zone (IZ) [12]: 4 mm
inhibition zone (IZ) [13]: 5 mm
inhibition zone (IZ) [14]: 13 mm
MIC [2]: 32 µg/mL (≈ 92.4 µM)
inhibition zone (IZ) [15]: 0 mm
Activity [16]: 42%
inhibition zone (IZ) [17]: 9 mm
Activity [18]: 98%
Activity [19]: 84%
inhibition zone (IZ) [20]: 8 mm
inhibition zone (IZ) [21]: 7 mm
Activity [22]: 89%
inhibition zone (IZ) [23]: 0 mm
Activity [24]: 52%
MIC [3]: 125 µg/mL (≈ 361 µM)
Activity [25]: 45%
Activity [26]: 86%
inhibition zone (IZ) [27]: 10 mm
inhibition zone (IZ) [28]: 5 mm
MIC [4]: 64 µg/mL (≈ 185 µM)
Activity [29]: 44%
inhibition zone (IZ) [30]: 1 mm
Activity [31]: 98%
inhibition zone (IZ) [32]: 8 mm
Activity [33]: 87.27%
Activity [34]: 57%
inhibition zone (IZ) [35]: 7 mm
Activity [36]: 41%
inhibition zone (IZ) [37]: 7 mm
MIC [5]: 32 µg/mL (≈ 92.4 µM)
Activity [38]: 80.81%
inhibition zone (IZ) [39]: 13 mm
inhibition zone (IZ) [40]: 7 mm
Activity [41]: 81%
Activity [42]: 43%
Activity [43]: 81%
MIC [6]: 16 µg/mL (≈ 46.2 µM)
MIC [7]: 32 µg/mL (≈ 92.4 µM)
inhibition zone (IZ) [44]: 5 mm

CCc1ccnc(-c2nccn2Cc2nnc(-c3ccccc3N)o2)c1
MIC [1]: > 1000 µg/mL
MIC [2]: > 1000 µg/mL
MIC [3]: > 1000 µg/mL
MIC [4]: > 1000 µg/mL
MIC [5]: > 1000 µg/mL
MIC [6]: > 1000 µg/mL
MIC [7]: > 1000 µg/mL

CCc1ccnc(-c2nccn2Cc2nnc(-c3ccccc3Cl)o2)c1
MIC [1]: > 1000 µg/mL
MIC [2]: > 1000 µg/mL
MIC [3]: > 1000 µg/mL
MIC [4]: > 1000 µg/mL
MIC [5]: > 1000 µg/mL
MIC [6]: > 1000 µg/mL
MIC [7]: > 1000 µg/mL
